ChEMBL document CHEMBL1156154, “Heterocyclic fused pyridone carboxylic acid M(1) positive allosteric modulators” (Bioorg Med Chem Lett, 2010)
Calls of active or inactive are those of the source. No cut-off for these calls is given here.

Tests used:
[1] = Ratio of drug level in CSF to fraction unbound in plasma in rat; format: ADME; conditions: in vivo
In short: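 Sprague–Dawley rats dosed orally at 10 mg/kg in 0.5% methocel. CSF level divided by unbound plasma level. Unbound fraction comes from rat plasma protein binding by equilibrium dialysis.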

[2] = system: Brain; assay: Drug level in Sprague-Dawley rat brain at 10 mg/kg, po; format: ADME, organism-based; design: dose 10 mg/kg, route oral; conditions: in vivo, read-out: Drug uptake
[3] = system: Cerebrospinal fluid; assay: Drug level in Sprague-Dawley rat CSF at 10 mg/kg, po; format: ADME, organism-based; design: dose 10 mg/kg, route oral; conditions: in vivo, read-out: Drug uptake
[4] = system: Rattus norvegicus; assay: Plasma concentration in Sprague-Dawley rat at 10 mg/kg, po; format: ADME, organism-based; design: dose 10 mg/kg, route oral; conditions: in vivo
[5] = molecular target: T1, Muscarinic acetylcholine receptor M2 (Homo sapiens) (UniProt P08172); assay: Positive allosteric modulator activity at human muscarinic acetylcholine M2 receptor expressed in CHO cells assessed as effect on acetylcholine-induced intracellular calcium mobilization by FLIPR assay; format: functional, cell-based
T1 sequence (whole entry): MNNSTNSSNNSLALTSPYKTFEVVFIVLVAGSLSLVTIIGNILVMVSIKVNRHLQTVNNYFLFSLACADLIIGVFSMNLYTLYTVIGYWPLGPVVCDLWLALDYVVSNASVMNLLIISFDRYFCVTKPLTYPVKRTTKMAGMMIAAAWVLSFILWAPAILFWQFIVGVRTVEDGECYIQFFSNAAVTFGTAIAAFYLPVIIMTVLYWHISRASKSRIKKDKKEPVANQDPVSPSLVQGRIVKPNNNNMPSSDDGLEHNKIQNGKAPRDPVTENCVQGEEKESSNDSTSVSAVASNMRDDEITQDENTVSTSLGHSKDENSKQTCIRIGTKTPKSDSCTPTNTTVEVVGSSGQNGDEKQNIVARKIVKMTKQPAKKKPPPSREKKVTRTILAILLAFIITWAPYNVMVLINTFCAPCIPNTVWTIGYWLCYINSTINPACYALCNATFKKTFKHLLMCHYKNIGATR

[6] = molecular target: T2, Muscarinic acetylcholine receptor M4 (Homo sapiens) (UniProt P08173); assay: Positive allosteric modulator activity at human muscarinic M4 receptor expressed in CHO cells assessed as effect on acetylcholine-induced intracellular calcium mobilization by FLIPR assay; format: functional, cell-based
T2 sequence (whole entry): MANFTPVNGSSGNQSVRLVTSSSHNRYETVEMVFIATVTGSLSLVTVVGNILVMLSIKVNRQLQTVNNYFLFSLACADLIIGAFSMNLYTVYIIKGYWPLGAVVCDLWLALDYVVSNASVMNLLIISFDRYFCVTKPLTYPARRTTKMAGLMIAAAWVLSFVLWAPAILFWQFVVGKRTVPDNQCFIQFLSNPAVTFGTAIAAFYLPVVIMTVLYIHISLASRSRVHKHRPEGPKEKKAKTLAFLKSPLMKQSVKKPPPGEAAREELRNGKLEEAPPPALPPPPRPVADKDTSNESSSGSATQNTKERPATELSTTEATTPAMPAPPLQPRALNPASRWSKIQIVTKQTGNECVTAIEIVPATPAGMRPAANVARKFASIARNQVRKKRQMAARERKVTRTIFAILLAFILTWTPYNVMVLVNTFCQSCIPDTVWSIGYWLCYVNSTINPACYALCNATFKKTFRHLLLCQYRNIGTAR

[7] = Plasma protein binding in human serum by equilibrium dialysis method
[8] = molecular target: T3, Muscarinic acetylcholine receptor M1 (Homo sapiens) (UniProt P11229); assay: Positive allosteric modulator activity at human muscarinic M1 receptor expressed in CHO cells assessed as effect on acetylcholine-induced intracellular calcium mobilization by FLIPR assay; format: functional, cell-based
T3 sequence (whole entry): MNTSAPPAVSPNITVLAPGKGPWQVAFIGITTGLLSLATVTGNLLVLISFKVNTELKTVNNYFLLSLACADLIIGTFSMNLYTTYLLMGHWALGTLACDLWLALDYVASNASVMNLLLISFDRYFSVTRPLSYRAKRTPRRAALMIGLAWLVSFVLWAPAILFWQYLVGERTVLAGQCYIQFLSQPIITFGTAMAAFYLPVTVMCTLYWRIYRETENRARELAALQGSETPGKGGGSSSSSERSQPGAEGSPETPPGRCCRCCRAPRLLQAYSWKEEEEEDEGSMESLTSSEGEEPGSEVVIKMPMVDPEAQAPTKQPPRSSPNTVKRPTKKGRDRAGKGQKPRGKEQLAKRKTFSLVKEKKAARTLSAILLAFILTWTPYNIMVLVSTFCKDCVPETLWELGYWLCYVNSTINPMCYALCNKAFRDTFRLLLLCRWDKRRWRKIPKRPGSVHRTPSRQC
In short: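 CHO cells expressing human M1 were run with an EC20 concentration of acetylcholine. Calcium mobilization was read on a FLIPR384. Potency is reported as the inflection point. Percent max is the compound plus EC20 ACh response relative to the maximal acetylcholine effect.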

[9] = Ratio of drug level in brain to plasma in Sprague-Dawley rat at 10 mg/kg, po; format: ADME, organism-based; design: dose 10 mg/kg, route oral
[10] = molecular target: Muscarinic acetylcholine receptor M3 (Homo sapiens) (UniProt P20309); assay: Positive allosteric modulator activity at human muscarinic M3 receptor expressed in CHO cells assessed as effect on acetylcholine-induced intracellular calcium mobilization by FLIPR assay; format: functional, cell-based
Muscarinic acetylcholine receptor M3 (Homo sapiens), sequence (P20309 whole entry, looked up): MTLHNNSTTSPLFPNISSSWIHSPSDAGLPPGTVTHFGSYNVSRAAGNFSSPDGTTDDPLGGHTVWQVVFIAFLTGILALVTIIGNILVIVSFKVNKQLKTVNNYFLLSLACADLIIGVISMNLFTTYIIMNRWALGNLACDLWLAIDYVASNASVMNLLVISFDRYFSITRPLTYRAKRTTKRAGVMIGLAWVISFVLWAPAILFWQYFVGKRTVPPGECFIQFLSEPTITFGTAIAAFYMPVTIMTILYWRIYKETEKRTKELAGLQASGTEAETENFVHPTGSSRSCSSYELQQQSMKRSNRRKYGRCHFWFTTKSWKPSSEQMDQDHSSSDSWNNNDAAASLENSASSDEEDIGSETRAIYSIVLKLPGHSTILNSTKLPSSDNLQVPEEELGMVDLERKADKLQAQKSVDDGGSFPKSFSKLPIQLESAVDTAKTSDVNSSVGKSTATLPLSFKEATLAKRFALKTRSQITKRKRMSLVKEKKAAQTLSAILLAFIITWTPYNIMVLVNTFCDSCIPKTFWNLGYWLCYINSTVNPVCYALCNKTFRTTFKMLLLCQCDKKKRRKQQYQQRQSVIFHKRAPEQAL

[11] = Plasma protein binding in rat serum by equilibrium dialysis method
[12] = species: Mus musculus; assay: Effect on behavioral activity in mouse contextual fear conditioning model assessed as episodic memory; format: functional, organism-based
[13] = Clearance in rat at 10 mg/kg, po and 2 mg/kg, iv; format: ADME, organism-based; conditions: in vivo
In short: (§1)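 Rat pharmacokinetics, oral dosing at 10 mpk and intravenous dosing at 2 mpk. Bioavailability, half-life and clearance derived from these profiles.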

[14] = Bioavailability in rat at 10 mg/kg, po and 2 mg/kg, iv; format: ADME, organism-based; conditions: in vivo; in short: as §1
[15] = Half life in rat at 10 mg/kg, po and 2 mg/kg, iv; format: ADME, organism-based; conditions: in vivo; in short: as §1
[16] = Ratio of drug level in CSF to fraction unbound in plasma in CF-1 mouse; format: ADME; conditions: in vivo
In short: (§2)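 CF-1 wild-type and P-gp knockout mice were dosed, and plasma and CSF were taken 30 min later. The CSF to unbound plasma ratio was then calculated.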

[17] = Ratio of drug level in CSF to fraction unbound in plasma in P-glycoprotein deficient mouse; format: ADME; conditions: in vivo; in short: as §2

| SMILES | Ratio [1] | concentration [2] [µM] | concentration [3] [µM] | concentration [4] [µM] | Activity [5] | Activity [6] | fraction unbound [7] | IP [8] [µM] | Kp [9] | Activity [10] | fraction unbound [11] | Activity [12] | clearance [13] [L/h/kg] | bioavailability [14] [%] | half-life [15] [h] | Ratio [16] | Ratio [17] |
| --- | --- | --- | --- | --- | --- | --- | --- | --- | --- | --- | --- | --- | --- | --- | --- | --- | --- |
| Cn1cc(-c2ccc(Cn3cc(C(=O)O)c(=O)c4sccc43)nc2)cn1 | 0.05 | 0.159 | 0.042 | 9.42 | inactive | inactive | 0.279 | 0.34 | 0.02 | inactive | 0.094 |  |  |  |  |  |  |
| Cc1ccn(-c2ccc(Cn3cc(C(=O)O)c(=O)c4ccncc43)cc2)n1 | 0.03 | 1.2 | 0.024 | 78.5 | inactive | inactive | 0.125 | 0.25 | 0.15 | inactive | 0.011 |  |  |  |  |  |  |
| O=C(O)c1cn(Cc2ccc(-n3cccn3)cc2)c2ccsc2c1=O | 0.21 | 0.316 | 0.123 | 4.24 | inactive | inactive | 0.14 | 0.52 | 0.07 | inactive | 0.132 | inactive | 0.408 | 33 | 3.7 | 0.05 | 0.16 |
